Results taken from ChEMBL document CHEMBL2034868, “Synthesis of methoxylated goniothalamin, aza-goniothalamin and γ-pyrones and their in vitro evaluation against human cancer cells” (Bioorg Med Chem, 2012).

Assays:
[1] = system: U-251; test: Growth inhibition of human U251 cells after 48 hrs by sulforhodamine B assay; format: functional
In short: (§1)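 Cells in 96-well plates were exposed for 48 h at 37 °C in 5% CO2 to compounds at 0.25, 2.5, 25 and […] in DMSO/RPMI. Doxorubicin was the positive control at […]. Cells were then fixed with 50% trichloroacetic acid and stained with sulforhodamine B, with protein read at 540 nm. TGI (the concentration where T = T0) was taken by non-linear regression of each cell line's concentration-response curve.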

[2] = system: MCF7; test: Growth inhibition of human MCF7 cells after 48 hrs by sulforhodamine B assay; format: functional; in short: as §1
[3] = Growth inhibition of human NCI/ADR cells after 48 hrs by sulforhodamine B assay; format: functional; in short: as §1
[4] = system: 786-0; test: Growth inhibition of human 786-0 cells after 48 hrs by sulforhodamine B assay; format: functional; in short: as §1
[5] = system: NCI-H460; test: Growth inhibition of human NCI-H460 cells after 48 hrs by sulforhodamine B assay; format: functional; in short: as §1
[6] = system: OVCAR-3; test: Growth inhibition of human OVCAR3 cells after 48 hrs by sulforhodamine B assay; format: functional; in short: as §1
[7] = system: HT-29; test: Growth inhibition of human HT-29 cells after 48 hrs by sulforhodamine B assay; format: functional; in short: as §1
[8] = Growth inhibition of human HaCaT cells after 48 hrs by sulforhodamine B assay; format: cell-based; in short: as §1

Row | SMILES | GI [1] [µM] | GI [2] [µM] | GI [3] [µM] | GI [4] [µM] | GI [5] [µM] | GI [6] [µM] | GI [7] [µM] | TGI at 48 h [8] [µM]
1 | O=C1C=COC(/C=C/c2ccccc2)C1 (stereo unspecified) | 121.8 | 152.6 | 105.3 | 138.2 | 82.4 | 58.2 | 123.6 | 126
2 | O=C1C=COC(/C=C/c2ccc(C(F)(F)F)cc2)C1 (stereo unspecified) | 38.6 | 41.2 | 51.6 | 39.6 | 95.6 | 58.2 | 33.3 | 123
3 | COc1ccc(/C=C/C2CC(=O)C=CO2)cc1 (stereo unspecified) | 151.9 | 155.5 | 239.3 | 191.5 | 149.4 | 87.4 | 203.9 | 144
4 | COc1ccc(/C=C/C2CC(=O)C=CO2)cc1OC (stereo unspecified) | 86.9 | 130.2 | 145.8 | 145.1 | 89.6 | 74.3 | 123.2 | 134
5 | COc1cc(/C=C/C2CC(=O)C=CO2)cc(OC)c1OC (stereo unspecified) | 101.8 | 149.4 | 223.2 | 125 | 127.3 | 85.4 | 134.5 | 155
6 | O=C1C=COC(/C=C/c2ccc3c(c2)OCO3)C1 (stereo unspecified) | 77 | 81.4 | 186.8 | 104.1 | 147.4 | 101.7 | 126.9 | 145
7 | O=c1ccoc(/C=C/c2ccccc2)c1 | 285.4 | 691.1 | 514.2 | 409.9 | 508.5 | 545.5 | 344.1 | 711
8 | COc1ccc(/C=C/c2cc(=O)cco2)cc1 | 278.4 | 395.9 | 309.9 | 376.8 | 606.1 | 327.9 | 379.2 | 710
9 | COc1ccc(/C=C/c2cc(=O)cco2)cc1OC | 338.9 | 953.6 | 407.9 | 635.4 | 545.5 | 540.2 | 806.7 | 690
10 | COc1ccc(C2CC(=O)C=CO2)cc1 (stereo unspecified) | 226.1 | 172.9 | 419.6 | 197 | 192.8 | 248.6 | 203.4 | 264
11 | COc1ccc(-c2cc(=O)cco2)cc1 | >1236.3 | >1236.3 | >1236.3 | >1236.3 | >1236.3 | >1236.3 | >1236.3 | > 1240
12 | COc1ccc(C2CC(=O)C(Br)=CO2)cc1 (stereo unspecified) | 46.4 | 42.2 | 52.9 | 33.4 | 117.7 | 113.5 | 69 | 164
13 | COc1ccc(C2CC(=O)C(I)=CO2)cc1 (stereo unspecified) | 24.4 | 43.2 | 39.7 | 27 | 74.6 | 38.2 | 24.4 | 53.3
14 | O=C1C=CCC(/C=C/c2ccccc2)N1 (stereo unspecified) | 797.6 | 607.4 | 966.6 | >1254.8 | 928.5 | >1254.8 | 1195.8 | > 1250
15 | O=C1C=CCC(/C=C/c2ccccc2C(F)(F)F)N1 (stereo unspecified) | 69.9 | 120.2 | 40.6 | 123.4 | 194.7 | 329.3 | 195.4 | 249
16 | O=C1C=CCC(/C=C/c2ccc(C(F)(F)F)cc2)N1 (stereo unspecified) | 130.3 | 149.5 | 71.8 | 127.8 | 150.4 | 126 | 139.2 | 174

Row | SMILES | GI [1] [µM] | GI [2] [µM] | GI [3] [µM] | GI [4] [µM] | GI [5] [µM] | GI [6] [µM] | GI [7] [µM] | TGI at 48 h [8] [µM]
17 | COc1ccc(/C=C/C2CC=CC(=O)N2)cc1 (stereo unspecified) | 981.3 | >1090.4 | 841.7 | >1090.4 | >1090.4 | 786.8 | >1090.4 | > 1090
18 | COc1ccc(/C=C/C2CC=CC(=O)N2)c(OC)c1 (stereo unspecified) | >964.1 | >964.1 | >964.1 | >964.1 | >964.1 | >964.1 | >964.1 | > 964
19 | COc1ccc(/C=C/C2CC=CC(=O)N2)cc1OC (stereo unspecified) | >964.1 | >964.1 | >964.1 | >964.1 | >964.1 | >964.1 | >964.1 | > 964
20 | COc1cc(/C=C/C2CC=CC(=O)N2)cc(OC)c1 (stereo unspecified) | 169.9 | 146.4 | 203.2 | 173.4 | 145.5 | 232.1 | 196.6 | 212
21 | COc1cc(/C=C/C2CC=CC(=O)N2)cc(OC)c1OC (stereo unspecified) | >864.1 | >864.1 | >864.1 | >864.1 | >864.1 | >864.1 | >864.1 | > 864
22 | COc1cc(OC)c(OC)cc1/C=C/C1CC=CC(=O)N1 (stereo unspecified) | >864.1 | >864.1 | >864.1 | >864.1 | >864.1 | >864.1 | >864.1 | > 864
23 | O=C1C=CCC(/C=C/c2ccccc2C(F)(F)F)O1 (racemic) | 43.4 | 50.4 | 75.5 | 52.3 | 241.5 | 295.6 | 71.7 | 82.7
24 | O=C1C=CCC(/C=C/c2ccc(C(F)(F)F)cc2)O1 (racemic) | 36.8 | 51 | 54.8 | 44.5 | 476.9 | 167.2 | 36.2 | 69.7
25 | COc1ccc(/C=C/C2CC=CC(=O)O2)cc1 (racemic) | 20.6 | 25.5 | 17.3 | 21.6 | 28.3 | 61.5 | 33.7 | 58.8
26 | COc1ccc(/C=C/C2CC=CC(=O)O2)c(OC)c1 (racemic) | 4.6 | 5.4 | 8.8 | 4.1 | 6 | 5.6 | 6.6 | 15.8
27 | COc1ccc(/C=C/C2CC=CC(=O)O2)cc1OC (racemic) | 23.9 | 7.8 | 11.6 | 10.9 | 14.6 | 16.8 | 17.2 | 63
28 | COc1cc(/C=C/C2CC=CC(=O)O2)cc(OC)c1 (racemic) | 8.1 | 9.5 | 8.9 | 10.6 | 9 | 19.1 | 8.2 | 8.8
29 | COc1cc(/C=C/C2CC=CC(=O)O2)cc(OC)c1OC (racemic) | 25.1 | 15.3 | 35.1 | 18.5 | 28.8 | 44.9 | 18.8 | 21.6
30 | COc1cc(OC)c(OC)cc1/C=C/C1CC=CC(=O)O1 (racemic) | 11.5 | 3.8 | 9.4 | 6 | 9.8 | 7.2 | 15.9 | 46.9
31 | COc1cccc2c1C(=O)c1c(O)c3c(c(O)c1C2=O)C[C@@](O)(C(=O)CO)C[C@@H]3O[C@H]1C[C@H](N)[C@H](O)[C@H](C)O1 [DOXORUBICIN] | 2.4 | 3.7 | 13.5 | 2.1 | 1.3 | 6.3 | 13.9 | 0.8
32 | O=C1C=CC[C@H](/C=C/c2ccccc2)O1 [GONIOTHALAMIN] | 13.7 | 12.7 | 8 | 14.8 | 13.6 | 14.2 | 13.9 | 27.7
